Laboratory results: ChEMBL document CHEMBL3272356, “Adriamycin analogs. Periodate oxidation of adriamycin” (J Med Chem, 1976)
Active and inactive are the calls of the source. The rule behind the calls is not given here.

Key:
L1210 [1] = assay: Inhibition of DNA synthesis in mouse L1210 cells at < 100 uM preincubated for 3 hrs followed by [3H]-thymidine addition measured after 1 hr by scintillation spectrometric analysis; assay type: functional, cell-based
How it was run: (§1)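 L1210 suspension at 2 × 10^6/ml in 1640 medium with 10% fetal calf serum and 20 mM HEPES, pH 7.2. Drug tested at 100 to 0.100 µM in half-log steps, 3 h at 37° with shaking. Pulse 1 h with 0.5 µCi/ml [3H]thymidine (DNA) or [3H]uridine (RNA). TCA-precipitable counts expressed as % of control; ED50 read from the points bracketing 50%, with the bracketing assays repeated.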

L1210 [2] = assay: Inhibition of RNA synthesis in mouse L1210 cells at < 100 uM preincubated for 3 hrs followed by [3H]-uridine addition measured after 1 hr by scintillation spectrometric analysis; assay type: functional, cell-based; how it was run: as §1
Calf thymus DNA [3] = assay: Binding affinity to calf thymus DNA assessed as increase in melting temperature at 1.54 x 10^-5 M by UV spectrophotometric analysis; assay type: nucleic-acid assay; details: Bos taurus
L1210 [4] = assay: Inhibition of DNA synthesis in mouse L1210 cells preincubated for 3 hrs followed by [3H]-thymidine addition measured after 1 hr by scintillation spectrometric analysis; assay type: functional; details: read-out: ED50 (the source's name); how it was run: as §1
L1210 [5] = assay: Inhibition of RNA synthesis in mouse L1210 cells preincubated for 3 hrs followed by [3H]-uridine addition measured after 1 hr by scintillation spectrometric analysis; assay type: functional; details: read-out: ED50 (the source's name); how it was run: as §1
P388 [6] = assay: Antitumor activity against mouse P388 cells allografted in mouse assessed as increase in survival time at 50 mg/kg, ip qd administered for 9 days relative to control; assay type: functional; details: route intraperitoneal
P388 [7] = assay: Antitumor activity against mouse P388 cells allografted in mouse assessed as increase in survival time at 25 mg/kg, ip qd administered for 9 days relative to control; assay type: functional; details: route intraperitoneal
P388 [8] = assay: Antitumor activity against mouse P388 cells allografted in mouse assessed as increase in survival time at 12.5 mg/kg, ip qd administered for 9 days relative to control; assay type: functional; details: route intraperitoneal
P388 [9] = assay: Antitumor activity against mouse P388 cells allografted in mouse assessed as increase in survival time at 6.25 mg/kg, ip qd administered for 9 days relative to control; assay type: functional; details: route intraperitoneal
P388 [10] = assay: Antitumor activity against mouse P388 cells allografted in mouse assessed as increase in survival time at 3.12 mg/kg, ip qd administered for 9 days relative to control; assay type: functional; details: route intraperitoneal
P388 [11] = assay: Antitumor activity against mouse P388 cells allografted in mouse assessed as increase in survival time at 1.56 mg/kg, ip qd administered for 9 days relative to control; assay type: functional; details: route intraperitoneal
Mus musculus [12] = assay: Acute toxicity in mouse allografted with mouse P388 cells assessed as survival less than 5 days at 1.56 to 50 mg/kg, ip qd; assay type: organism-based; set-up: dose 1.56-50 mg/kg, route intraperitoneal; details: in vivo, 120 h
How it was run: (§2)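 BDF or CDF mice were implanted ip with 10^6 P-388 lymphocytic leukemia cells on day 0 and dosed ip on days 1-9. Acute toxic drug deaths were scored as survival of less than 5 days after the start of treatment. Testing was done by the NCI Drug Research and Development Program.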

Calf thymus DNA [13] = assay: Binding affinity to calf thymus DNA assessed as bathochromatic shift at 1:1 to 16:1 compound to DNA ratio by UV-visible spectra analysis; assay type: nucleic-acid assay; details: Bos taurus
How it was run: (§3)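 Calf thymus DNA stock sonicated on ice to limit precipitation of the complex. DNA concentration was taken from the supplier's phosphorus content. UV-visible spectra were recorded.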

Calf thymus DNA [14] = assay: Binding affinity to calf thymus DNA assessed as decrease in absorptivity of visible maxima of compound at 1:1 to 16:1 compound to DNA ratio by UV-visible spectra analysis; assay type: nucleic-acid assay; details: Bos taurus; how it was run: as §3
Calf thymus DNA [15] = assay: Binding affinity to calf thymus DNA assessed as increase in melting temperature at 2.1 x 10^-5 M by UV spectrophotometric analysis; assay type: nucleic-acid assay; details: Bos taurus
P388 [16] = assay: Antitumor activity against mouse P388 cells allografted in mouse assessed as change in survival time at 4 mg/kg, ip qd administered for 9 days relative to control; assay type: functional; details: route intraperitoneal
P388 [17] = assay: Antitumor activity against mouse P388 cells allografted in mouse assessed as increase in survival time at 1 mg/kg, ip qd administered for 9 days relative to control; assay type: functional; details: route intraperitoneal
P388 [18] = assay: Antitumor activity against mouse P388 cells allografted in mouse assessed as increase in survival time at 0.5 mg/kg, ip qd administered for 9 days relative to control; assay type: functional; details: route intraperitoneal
P388 [19] = assay: Antitumor activity against mouse P388 cells allografted in mouse assessed as increase in survival time at 0.25 mg/kg, ip qd administered for 9 days relative to control; assay type: functional; details: route intraperitoneal
P388 [20] = assay: Antitumor activity against mouse P388 cells allografted in mouse assessed as increase in survival time at 0.12 mg/kg, ip qd administered for 9 days relative to control; assay type: functional; details: route intraperitoneal
P388 [21] = assay: Antitumor activity against mouse P388 cells allografted in mouse assessed as increase in survival time at 0.06 mg/kg, ip qd administered for 9 days relative to control; assay type: functional; details: route intraperitoneal
Mus musculus [22] = assay: Acute toxicity in mouse allografted with mouse P388 cells assessed as survival less than 5 days at 0.06 to 4 mg/kg, ip qd; assay type: organism-based; set-up: dose 0.06-4 mg/kg, route intraperitoneal; details: in vivo, 120 h; how it was run: as §2
Calf thymus DNA [23] = assay: Binding affinity to calf thymus DNA assessed as increase in melting temperature at 2 x 10^-5 M by UV spectrophotometric analysis; assay type: nucleic-acid assay; details: Bos taurus
P388 [24] = assay: Antitumor activity against mouse P388 cells allografted in mouse assessed as increase in survival time at 2 mg/kg, ip qd administered for 9 days relative to control; assay type: functional; details: route intraperitoneal
Calf thymus DNA [25] = assay: Binding affinity to calf thymus DNA assessed as increase in melting temperature at 1.63 x 10^-5 M by UV spectrophotometric analysis; assay type: nucleic-acid assay; details: Bos taurus
P388 [26] = assay: Antitumor activity against mouse P388 cells allografted in mouse assessed as increase in survival time at 75 mg/kg, ip qd administered for 9 days relative to control; assay type: functional; details: route intraperitoneal
Mus musculus [27] = assay: Acute toxicity in mouse allografted with mouse P388 cells assessed as survival less than 5 days at 1.56 to 75 mg/kg, ip qd; assay type: organism-based; set-up: dose 1.56-75 mg/kg, route intraperitoneal; details: in vivo, 120 h; how it was run: as §2

Row | SMILES | inhibition (L1210 [1]) | inhibition (L1210 [2]) | EC50 (L1210 [4]) [nM] | EC50 (L1210 [5]) [nM] | T/C (P388 [6]) | T/C (P388 [7]) | T/C (P388 [8]) | T/C (P388 [9]) | T/C (P388 [10]) | T/C (P388 [11]) | Activity (Calf thymus DNA [13]) | Activity (Calf thymus DNA [14]) | T/C (P388 [16]) | T/C (P388 [17]) | T/C (P388 [18]) | T/C (P388 [19]) | T/C (P388 [20]) | T/C (P388 [21]) | Activity (Mus musculus [22]) | other results
1 | COC(=O)[C@]1(O)Cc2c(O)c3c(c(O)c2[C@@H](O)C1)C(=O)c1c(OC)cccc1C3=O | inactive | inactive |  |  |  |  |  |  |  |  |  |  |  |  |  |  |  |  |  | 
2 | COc1cccc2c1C(=O)c1c(O)c3c(c(O)c1C2=O)C[C@@](O)(C(=O)O)C[C@@H]3O[C@H]1C[C@H](N)[C@H](O)[C@H](C)O1.Cl |  |  | > 100000 | 65000 | 151 | 163 | 151 | 142 | 107 | 100 | Active | Active |  |  |  |  |  |  |  | ΔTm (Calf thymus DNA [3]): 2.6 °C; Activity (Mus musculus [12]): Non-toxic
3 | COc1cccc2c1C(=O)c1c(O)c3c(c(O)c1C2=O)C[C@@](O)(C(=O)CO)C[C@@H]3O[C@H]1C[C@H](N)[C@H](O)[C@H](C)O1 [DOXORUBICIN] |  |  | 800 | 900 |  |  |  |  |  |  | Active | Active | 71 | 212 | 182 | 162 | 156 | 139 | Non-toxic | ΔTm (Calf thymus DNA [15]): 17.8 °C
4 | COc1cccc2c1C(=O)c1c(O)c3c(c(O)c1C2=O)C[C@@](O)(C(=O)O)C[C@@H]3O | inactive | inactive |  |  |  |  |  |  |  |  |  |  |  |  |  |  |  |  |  | 
5 | COc1cccc2c1C(=O)c1c(O)c3c(c(O)c1C2=O)C[C@@](O)(C(C)=O)C[C@@H]3O[C@H]1C[C@H](N)[C@H](O)[C@H](C)O1 [DAUNORUBICIN] |  |  | 300 | 300 |  |  |  |  |  |  | Active | Active | 96 | 157 | 150 | 142 | 130 | 112 | Non-toxic | ΔTm (Calf thymus DNA [23]): 16.8 °C; T/C (P388 [24]): 150
6 | COC(=O)[C@]1(O)Cc2c(O)c3c(c(O)c2[C@@H](O[C@H]2C[C@H](N)[C@H](O)[C@H](C)O2)C1)C(=O)c1c(OC)cccc1C3=O.Cl |  |  | 2000 | 900 | 125 | 115 | 112 | 108 | 103 | 107 | Active | Active |  |  |  |  |  |  |  | ΔTm (Calf thymus DNA [25]): 12.6 °C; T/C (P388 [26]): 141; Activity (Mus musculus [27]): Non-toxic
